# Compound activity (PubChem)
# Hits are enriched below; roughly 3.4% of the tested compounds scored in any of these assays.
# MC4R antagonist = blocks human MC4R cAMP signaling; 0.48% of 360,000 active; MC4R-expressing cells, MTII-stimulated cAMP, LANCE TR-FRET; AID 540295; P32245; inhibition, % at 6.5 µM;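 active = inhibition above its plate's cutoff, the mean of tested wells on that plate plus 3 SD, cut at about 29% in these data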;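 also: 0% = Melanotan II alone and 100% = Melanotan II plus saturating MCL0020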
#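 Material – human MC4R-expressing U2OS cells · Repeats – no replicates · Detection – TR-FRET with Eu-cAMP and labeled anti-cAMP, 671 nm · Times – compound 30 min, challenge 1 h, detection 1 h · Compound – single nominal compound dose of 6.5 µM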
# HTR2A ag = mouse HTR2A agonism via beta-arrestin recruitment | P35363 | CHO-K1 mHTR2A beta-arrestin complementation, luminescence; percent of 30 µM serotonin response | activation, % at 7.6 µM | 0.66% of 360,000 active;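 active = activation above a run cutoff, the mean activation of all tested compounds plus 3 SD, cut at about 14% in these data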;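 also: 0% = plate median of compound wells and 100% = 30 µM serotonin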
# Target sequence (P35363 whole entry, looked up): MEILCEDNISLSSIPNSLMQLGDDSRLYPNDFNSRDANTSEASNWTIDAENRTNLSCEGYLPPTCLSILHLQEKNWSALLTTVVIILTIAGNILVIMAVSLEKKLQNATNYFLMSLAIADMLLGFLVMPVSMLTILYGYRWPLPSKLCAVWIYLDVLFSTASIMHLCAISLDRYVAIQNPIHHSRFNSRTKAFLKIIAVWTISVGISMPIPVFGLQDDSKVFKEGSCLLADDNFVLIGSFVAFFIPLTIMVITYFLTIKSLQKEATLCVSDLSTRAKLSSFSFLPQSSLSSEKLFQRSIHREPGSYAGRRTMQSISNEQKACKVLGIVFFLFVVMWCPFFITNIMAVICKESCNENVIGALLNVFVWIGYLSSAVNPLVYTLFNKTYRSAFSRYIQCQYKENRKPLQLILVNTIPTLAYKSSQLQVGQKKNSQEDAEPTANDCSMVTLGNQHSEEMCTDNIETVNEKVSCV
# TMEM16A inh = mouse TMEM16A channel inhibition, primary screen. AID 588511. Q8BHY3. HEK293 TMEM16A/YFP iodide influx fluorescence, ionomycin. 1.2% of 310,000 active. normalized B-score (activity score, 25-100; higher = stronger inhibition) at 10 µM;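 active = ratio plate-corrected score three or more library SD toward inhibition, starting fluorescence score within five deviations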;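 also: score derived from kinetic fluorescence span divided by baseline fluorescence per well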
# beta cell repl = MIN6 beta-cell proliferation induction; MIN6 cells proliferation, ATPlite luminescence, 48 h; cells starved in 0.2% serum; 100% = growth in 10% serum; proliferation, % at 10 µM; 0.29% of 330,000 active; AID 2380;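 active = compounds whose signal lies at least 3.5 SD above the mean of all wells on their plate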;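 also: 0% = DMSO-treated cells in low-serum medium and 100% = 10% serum control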
# MC4R barr agon = activates human MC4R beta-arrestin recruitment | P32245 | U2OS MC4R beta-arrestin complementation, luminescence; percent of melanotan II response, DMSO zero | activation, % at 8.9 µM | 0.98% of 360,000 active;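 active = activation above a per-plate cutoff, the mean activation of sample wells on that plate plus 3 SD, cut at about 8% in these data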
# ANO1 activ = mouse TMEM16A channel activation, primary screen | HEK293 TMEM16A/YFP-H148Q/I152L, iodide quench fluorescence; stronger effect = lower value | 0.3% of 340,000 active | AID 623877 | B-score at 10 µM | Q8BHY3;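 active = fluorescence-ratio B-score plate-corrected deviation score at least 3 library SD below zero, with starting fluorescence score within 5 deviations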;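 also: channel opened by trigger with iodide after compound preincubation; score built on the fluorescence ratio of max minus min over baseline; more negative score means more quench and so TMEM16A activation or potentiation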
# MC4R barr conf = human MC4R beta-arrestin agonism confirmation. shares compounds with MC4R barr agon. U2OS MC4R beta-arrestin recruitment, luminescence; scaled DMSO 0%, Melanotan II 100%. activation, % at 8.9 µM. 31% of 2,400 active;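 active = mean activation across replicates above the hit cutoff set in the earlier primary screen, cut at about 8% in these data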
# MOR-DOR barr ag = activates mu-delta opioid heterodimer, MC4R agonist counter-screen; shares compounds with MC4R barr agon; U2OS PathHunter beta-arrestin, beta-gal luminescence; percent of deltorphin B response, DMSO zero; activation, % at 9.2 µM; 5.8% of 2,400 active;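 active = mean activation across replicates exceeds the hit threshold derived in the earlier primary screen, cut at about 18% in these data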;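 also: 100% = deltorphin B at 0.9 µM final and 0% = DMSO alone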
# * hit, by the source's call; i = inactive; x = no result given.
SMILES,MC4R antagonist,HTR2A ag,TMEM16A inh,beta cell repl,MC4R barr agon,ANO1 activ,MC4R barr conf,MOR-DOR barr ag
Cc1cccc(OCC(=O)Nc2nnc(S(=O)(=O)N3CCCCC3)s2)c1,17,-1,i,0,0,i,x,x
CCOc1ccc(C(=O)Nc2cccc([N+](=O)[O-])c2)cc1Br,-10,2,i,-3,15*,i,4,8
CC(=O)Nc1cc(-c2cccc(C(=O)N(C)C)c2)cn2c(-c3ccccc3)cnc12,14,-2,x,x,1,x,x,x
C#CCOCCOCCOCCNc1nc(N2CCN(C(=O)CCCCCCCCCCNC(=O)[C@@H](CCSC)n3cc(CCO)nn3)CC2)nc(N2CCN(C(=O)CCCCCCCCCCNC(=O)[C@@H]([C@H](C)O)n3cc(C)nn3)CC2)n1,3,-2,i,-6,-2,i,x,x
CCN(CC)CCNC(=O)c1ccc(NC(=O)c2cc(S(=O)(=O)N3CCCCC3)ccc2N2CCOCC2)cc1,14,4,x,x,-4,i,x,x
Cc1ccc2c(C)c(C(=O)Nc3ccc(S(N)(=O)=O)cc3)oc2c1C,4,-1,i,3,4,i,x,x
O=C(Cc1ccccc1[N+](=O)[O-])NCCC1=CCCCC1,4,2,i,5,-1,i,x,x
COC(=O)c1sccc1NC(=O)c1ccc(Cl)s1,15,-5,i,-1,12*,i,0,2
Fc1ccccc1N1CCN(c2ncnc3[nH]ncc23)CC1,9,2,i,0,0,i,x,x
O=C(c1cccs1)N1N=C(c2ccccc2)CC1c1ccccc1O (centres undefined),-3,10,i,-3,13*,i,8,5
Cc1ccc(C(=O)NCCNc2nc3cc(C)c(C)cc3cc2C)cc1,-4,2,i,-4,15*,i,20*,4
O=C(CNC(=O)c1ccc(Br)o1)NCC(=O)OCc1ccccc1,1,9,i,-3,-1,i,x,x
NC(Cc1ccc(C(F)(F)F)cc1)c1csc(Nc2nccc(C(F)(F)F)n2)n1 (centres undefined),4,8,x,x,15*,x,17*,7
COc1ccccc1CNCC(O)Cn1c2ccccc2c2ccccc21 (centres undefined),3,10,i,-6,10*,i,21*,21*
CCSc1nnc(-c2c[nH]c3ccccc23)o1,3,2,i,-1,-1,i,x,x
Cc1ccc(C)c(SCC(=O)OC/C(O)=C(\C#N)c2nc3ccccc3[nH]2)c1,-10,8,x,x,17*,i,-1,12
O=C(COc1ccc2c(c1)CCC2)NCc1ccc(Cl)cc1,8,1,i,-3,12*,i,4,7
O=C(COC(=O)c1ccc2[nH]c3c(c2c1)CCCC3)Nc1ccc(Cl)cc1Cl,15,2,i,0,18*,i,10*,3
Cc1cc(NC(=O)/C(C#N)=C/c2ccc(-c3cccc(C(F)(F)F)c3)o2)n(-c2ccccc2)n1,-2,-1,i,-5,6,i,x,x
Cc1ccc(NC(=O)COc2coc(CN3CCc4ccccc43)cc2=O)cc1Cl,8,-6,i,-6,12*,i,5,25*
CCOc1ccc(C(=O)Nc2ccc(NC(=O)c3ccco3)c(Cl)c2)cc1Cl,-8,0,i,-4,36*,i,3,19*
c1cc2ccc3ccc(-n4cnnn4)c4ccc(c1)c2c34,-12,5,i,3,31*,i,6,6
Cc1ccc(-c2cc(C(=O)N/N=C/c3c(C)nn(C)c3C)c3ccccc3n2)cc1C,10,-4,i,-2,11*,i,9.3*,4
C[C@@H](c1ccccc1)N1C[C@H]2CCCN2c2cc(Br)ccc2S1(=O)=O,-8,-2,x,x,-1,x,x,x
CCC(=O)Oc1c(C(=O)CC)cc2c(C)cc(=O)oc2c1C,-18,2,i,0,3,i,x,x
SMILES,MC4R antagonist,HTR2A ag,TMEM16A inh,beta cell repl,MC4R barr agon,ANO1 activ,MC4R barr conf,MOR-DOR barr ag
CCCCN(CC)C(=O)c1cc2c(=O)[nH]c3ccc(C)cc3c2s1,5,-2,i,-4,-2,i,x,x
COCCNC(=O)C1(C)CCN(C(=O)c2sc(-c3ccccc3)nc2C)C1 (centres undefined),9,-4,x,x,-2,x,x,x
COc1ccc(-c2ccc(/C=C3/C(=N)N4C=CSC4=NC3=O)o2)c([N+](=O)[O-])c1,-3,0,i,x,20*,i,3,2
NS(=O)(=O)c1cccc(NC(=O)c2ccccc2NS(=O)(=O)c2ccc(F)cc2)c1,2,-2,i,0,0,i,x,x
CC1=NN(C(=O)c2csc(C)c2)C(O)(C(F)(F)F)C1 (centres undefined),-1,3,i,3,-1,i,x,x
Cc1ccc(-c2nc3ccccc3o2)cc1NC(=S)NC(=O)c1cc2ccccc2o1,1,-1,i,x,17*,i,11*,5
Clc1cccc(Cl)c1CON/C=N/c1ncnc2sccc12,10,-4,i,0,12*,i,3,5
CCOC(=O)C1=C(N)c2ccccc2CC1C(C)C (centres undefined),2,5,i,0,11*,i,3,8
CC(C)(C)NC(=O)Cn1c(=O)oc2cc(S(=O)(=O)N3CCc4ccccc43)ccc21,11,-11,i,-1,0,i,x,x
COC(=O)c1ccc(NC(=O)CCN2CCN(CCC(=O)Nc3ccc(C(=O)OC)cc3)CC2)cc1,5,-2,i,-2,-1,i,x,x
O=C(Nc1cccc(C(F)(F)F)c1)c1cccnc1NCCO,2,2,i,-2,-2,i,x,x
Cc1nc(N)nc(N(C)c2ccccc2)c1Br,-3,2,x,x,1,i,x,x
Cc1cccc(C=NOCCc2ccccc2)n1,-4,1,x,x,-1,i,x,x
Cc1cc(-n2nnc3ccccc32)nc2ccccc12,-3,0,i,0,18*,i,-1,2
